From ChEMBL document CHEMBL4024748, “Development of Potent Type I Protein Arginine Methyltransferase (PRMT) Inhibitors of Leukemia Cell Proliferation” (J Med Chem, 2017) come the findings set out here.

Each structure is given as a SMILES string. Activity calls are given as the source filed them. No cut-off for these calls is given here. Bounds are passed on as bounds.

Series [1] addresses T1, Protein arginine N-methyltransferase 1 (Rattus norvegicus, UniProt Q63009). Description: Inhibition of rat His-tagged PRMT1 (11 to 353 residues) expressed in Escherichia coli BL21(DE3) using biotinylated H4 peptide (1 to 21 residues) as substrate preincubated for 15 mins followed by substrate addition measured after 60 mins in presence of [3H]SAM by microbeta counting method. In a few lines: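 Radiometric assay in modified Tris buffer. His6-rPRMT1(11–353) preincubated with compound 15 min at RT, then substrate and [3H]-SAM added. Reaction 60 min at RT, stopped with cold stop solution, transferred to Flashplate for 60 min, washed with water/0.1% Tween-20, counted on Microbeta. IC50 from curve fit.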

The target in series [2] is Protein arginine N-methyltransferase 1 (Rattus norvegicus) (UniProt Q63009). Description: Uncompetitive inhibition of rat His-tagged PRMT1 (11 to 353 residues) expressed in Escherichia coli BL21(DE3) using biotinylated H4 peptide (1 to 21 residues) as substrate in presence of varying concentrations of [3H]SAM. In a few lines: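 Kinetic mode-of-action study using the radiolabel method with His6-rPRMT1(11–353). IC50 measured at varied peptide substrate or varied SAM concentrations, with the other component fixed. 15 min enzyme–compound preincubation, then 60 min reaction at RT with [3H]-SAM, Flashplate capture and Microbeta counting.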

Series [3] concerns the target T1, Protein arginine N-methyltransferase 1. Description: Inhibition of rat His-tagged PRMT1 (11 to 353 residues) expressed in Escherichia coli BL21(DE3) incubated for 15 mins followed by substrate addition measured after 60 mins by AlphaLisa method. Put shortly:
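AlphaLISA IC50 run. Compound dispensed to 1% DMSO final, enzyme in 1x assay buffer preincubated 15 min at room temperature. Substrate added and reacted 60 min at RT, then AlphaLISA bead mix added for 60 min at RT in subdued light. IC50 taken from the dose-response fit.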
In general terms: Bead proximity is the source of the signal in Alpha formats.

The target in series [4] is Protein arginine N-methyltransferase 3 (Homo sapiens, UniProt O60678). Description: Inhibition of PRMT3 (unknown origin) incubated for 15 mins followed by substrate addition measured after 60 mins by AlphaLisa method. Put shortly:
(§1)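 AlphaLISA. Enzyme and substrate in 1x assay buffer, compound at 1% DMSO final. Enzyme preincubated with compound 15 min at room temperature, then substrate added. Reaction 60 min at room temperature, then bead mix added and incubated 60 min under subdued light before signal read.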

The target of series [5] is Histone-arginine methyltransferase CARM1 (Homo sapiens, UniProt Q86X55). Description: Inhibition of PRMT4 (unknown origin) incubated for 15 mins followed by substrate addition measured after 60 mins by AlphaLisa method. In a few lines:
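Enzyme preincubated with compound for 15 min at room temperature in 1x assay buffer (final DMSO 1%), then substrate added. The reaction ran for 60 min at room temperature. AlphaLISA bead mix was then added and incubated for 60 min at room temperature in subdued light. The luminescent signal was read and IC50 derived by curve fitting.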

The target of series [6] is Protein arginine N-methyltransferase 5 (Homo sapiens, UniProt O14744). Briefly: Inhibition of PRMT5 (unknown origin) incubated for 15 mins followed by substrate addition measured after 60 mins by AlphaLisa method. In a few lines:
as §1

Series [7] addresses Protein arginine N-methyltransferase 6 (Homo sapiens, UniProt Q96LA8). Description: Inhibition of PRMT6 (unknown origin) incubated for 15 mins followed by substrate addition measured after 60 mins by AlphaLisa method. In a few lines: as §1
The target in series [8] is DNA (cytosine-5)-methyltransferase 1 (Homo sapiens) (UniProt P26358). Briefly: Inhibition of DNMT1 (unknown origin) at 50 uM incubated for 15 mins followed by substrate addition measured after 60 mins by radioisotope assay.
In series [9] the target is Histone-lysine N-methyltransferase PRDM9 (Homo sapiens) (UniProt Q9NQV7). Description: Inhibition of PRDM9 (unknown origin) at 100 uM incubated for 15 mins followed by substrate addition measured after 60 mins by AlphaLisa method. In a few lines:
as §1

For series [10], the target named is Histone-lysine N-methyltransferase SUV39H1 (Homo sapiens) (UniProt O43463). Briefly: Inhibition of SUV39H1 (unknown origin) at 100 uM incubated for 15 mins followed by substrate addition measured after 60 mins by AlphaLisa method. In a few lines: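 SUV39H1 AlphaLISA at 50 and 100 µM compound, 1% DMSO final. Enzyme preincubated 15 min at room temperature, substrate reaction 60 min at RT. Bead mix then added for 60 min at RT in subdued light before signal collection.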

Series [11] concerns the target Histone acetyltransferase KAT2A (Homo sapiens) (UniProt Q92830). Description: Inhibition of GCN5 (unknown origin) at 100 uM incubated for 15 mins followed by substrate addition measured after 60 mins by radioisotope assay.
Series [12] relates to THP-1. Briefly: Cytotoxicity against human THP1 cells assessed as decrease in cell viability after 96 hrs by Cell-Titer Glo assay. It is filed as functional, cell-based. In a few lines:
(§2)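 Cells kept at 37°C, 5% CO2, exposed to compound or DMSO control for 96 h. Viability read by CellTiter-Glo luminescence after 2 min shaking to lyse and 10 min at room temperature. Triplicate wells, normalised to control cells. For long-term growth, log-phase seeding densities; cells counted and replated to the starting density with fresh compound on days 4 and 8.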

In series [13] the test system is REH. Description: Cytotoxicity against human REH cells assessed as decrease in cell viability after 96 hrs by Cell-Titer Glo assay. It counts as functional, cell-based. Put shortly: as §2
The subject of series [14] is U-937. Description: Cytotoxicity against human U937 cells assessed as decrease in cell viability after 96 hrs by Cell-Titer Glo assay. It is filed as functional, cell-based. In a few lines: as §2
For series [15], the system named is MV4-11. Description: Cytotoxicity against human MV4-11 cells assessed as decrease in cell viability at 6.25 to 12.5 uM after 96 hrs by Cell-Titer Glo assay. It is filed as functional, cell-based. In a few lines: as §2
Series [16] has as its system MRC5. Briefly: Cytotoxicity against human MRC5 cells assessed as decrease in cell viability at 6.25 to 25 uM after 96 hrs by Cell-Titer Glo assay. It counts as cell-based. The conditions noted are these: mrc5, 96 h. Put shortly: (§3)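 Normal HUV-EC-C, MRC-5 and RCTEC cells at 37°C, 5% CO2, given compound or DMSO control for 96 h. Viability by CellTiter-Glo luminescence after 2 min shaking and 10 min at room temperature. Triplicate wells, normalised to control cells.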

Series [17] is described as follows: Cytotoxicity against human HUV-EC-C cells assessed as decrease in cell viability at 6.25 to 25 uM after 96 hrs by Cell-Titer Glo assay. It is filed as cell-based. In a few lines: as §3
The test system of series [18] is MV4-11. Briefly: Antiproliferative activity against human MV4-11 cells assessed as decrease in cell viability at 0.1 to 1000 uM by Cell-Titer Glo assay. The conditions noted are these: TDE = time-dependent effect. It is filed as functional, cell-based. In a few lines:
as §2

In series [19] the target is Protein arginine N-methyltransferase 1 (Homo sapiens) (UniProt Q99873). Briefly: Inhibition of PRMT1 in human MV411 cells assessed as increase in SDMA levels after 48 hrs by Western blot analysis. It is filed as cell-based. Put shortly: (§4)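 MV4-11 cells treated with compound for 48 h. ADMA, SDMA and H4R3me2a read by western blot. Blots blocked in 5% nonfat milk in PBST, primary antibodies overnight at 4°C, HRP anti-rabbit secondary at 1:10000 for 1 h.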
(Immunoblotting shows a protein as a band on a membrane.)

Series [20] has as its system MV4-11. Description: Downregulation of HOXA9 mRNA levels in human MV4-11 cells by qRT-PCR analysis. It counts as functional, cell-based. Put shortly: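 MV4-11 cells treated with compound. mRNA measured by SYBR Green qRT-PCR with B2M as internal control. Fold change from ΔΔCt. Samples run in triplicate, mean ± SD.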
(Quantitative PCR measures a nucleic acid by following its amplification.)

Series [21] has as its target Protein arginine N-methyltransferase 1 (Homo sapiens) (UniProt Q99873). Description: Inhibition of PRMT1 in human MV411 cells assessed as reduction in H4R3me2a levels after 48 hrs by Western blot analysis. It counts as cell-based. Put shortly: as §4

T1 sequence (Q63009 whole entry, the tested form may be a part): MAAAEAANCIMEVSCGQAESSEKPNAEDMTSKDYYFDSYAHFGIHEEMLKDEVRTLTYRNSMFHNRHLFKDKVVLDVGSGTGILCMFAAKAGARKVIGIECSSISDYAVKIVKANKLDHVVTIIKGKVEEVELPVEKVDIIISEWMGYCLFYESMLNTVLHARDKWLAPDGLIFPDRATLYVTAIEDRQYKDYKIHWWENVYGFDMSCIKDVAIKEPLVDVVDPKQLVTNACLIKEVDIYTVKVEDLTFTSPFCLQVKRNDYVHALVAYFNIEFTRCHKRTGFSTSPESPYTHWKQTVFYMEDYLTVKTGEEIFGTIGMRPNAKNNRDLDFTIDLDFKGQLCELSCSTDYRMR
Protein arginine N-methyltransferase 1 (Homo sapiens), sequence (Q99873 whole entry, looked up): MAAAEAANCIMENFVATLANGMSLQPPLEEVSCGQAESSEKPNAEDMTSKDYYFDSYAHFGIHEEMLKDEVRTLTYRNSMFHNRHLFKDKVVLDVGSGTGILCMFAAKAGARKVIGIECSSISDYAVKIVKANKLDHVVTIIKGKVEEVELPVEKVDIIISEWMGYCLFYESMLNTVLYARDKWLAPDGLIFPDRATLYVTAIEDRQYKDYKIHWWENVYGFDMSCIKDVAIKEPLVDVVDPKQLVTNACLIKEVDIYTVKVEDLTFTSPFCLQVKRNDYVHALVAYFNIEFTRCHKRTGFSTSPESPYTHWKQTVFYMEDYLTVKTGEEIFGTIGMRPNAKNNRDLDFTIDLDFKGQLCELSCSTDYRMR
Protein arginine N-methyltransferase 3, sequence (O60678 whole entry): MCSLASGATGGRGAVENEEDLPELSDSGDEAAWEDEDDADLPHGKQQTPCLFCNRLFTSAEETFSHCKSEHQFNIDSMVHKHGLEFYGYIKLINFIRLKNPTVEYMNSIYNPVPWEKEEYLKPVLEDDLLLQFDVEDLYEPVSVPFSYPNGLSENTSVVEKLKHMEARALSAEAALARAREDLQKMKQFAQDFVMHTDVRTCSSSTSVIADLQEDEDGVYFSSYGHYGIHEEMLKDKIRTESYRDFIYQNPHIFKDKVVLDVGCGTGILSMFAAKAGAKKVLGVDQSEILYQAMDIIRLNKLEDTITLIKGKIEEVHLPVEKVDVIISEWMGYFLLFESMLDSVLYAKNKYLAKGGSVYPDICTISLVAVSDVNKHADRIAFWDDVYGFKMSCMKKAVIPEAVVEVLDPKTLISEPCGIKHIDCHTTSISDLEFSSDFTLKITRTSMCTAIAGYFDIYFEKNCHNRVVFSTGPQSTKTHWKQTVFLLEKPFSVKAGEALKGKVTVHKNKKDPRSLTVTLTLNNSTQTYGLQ
Histone-lysine N-methyltransferase PRDM9 (Homo sapiens), sequence (Q9NQV7 whole entry): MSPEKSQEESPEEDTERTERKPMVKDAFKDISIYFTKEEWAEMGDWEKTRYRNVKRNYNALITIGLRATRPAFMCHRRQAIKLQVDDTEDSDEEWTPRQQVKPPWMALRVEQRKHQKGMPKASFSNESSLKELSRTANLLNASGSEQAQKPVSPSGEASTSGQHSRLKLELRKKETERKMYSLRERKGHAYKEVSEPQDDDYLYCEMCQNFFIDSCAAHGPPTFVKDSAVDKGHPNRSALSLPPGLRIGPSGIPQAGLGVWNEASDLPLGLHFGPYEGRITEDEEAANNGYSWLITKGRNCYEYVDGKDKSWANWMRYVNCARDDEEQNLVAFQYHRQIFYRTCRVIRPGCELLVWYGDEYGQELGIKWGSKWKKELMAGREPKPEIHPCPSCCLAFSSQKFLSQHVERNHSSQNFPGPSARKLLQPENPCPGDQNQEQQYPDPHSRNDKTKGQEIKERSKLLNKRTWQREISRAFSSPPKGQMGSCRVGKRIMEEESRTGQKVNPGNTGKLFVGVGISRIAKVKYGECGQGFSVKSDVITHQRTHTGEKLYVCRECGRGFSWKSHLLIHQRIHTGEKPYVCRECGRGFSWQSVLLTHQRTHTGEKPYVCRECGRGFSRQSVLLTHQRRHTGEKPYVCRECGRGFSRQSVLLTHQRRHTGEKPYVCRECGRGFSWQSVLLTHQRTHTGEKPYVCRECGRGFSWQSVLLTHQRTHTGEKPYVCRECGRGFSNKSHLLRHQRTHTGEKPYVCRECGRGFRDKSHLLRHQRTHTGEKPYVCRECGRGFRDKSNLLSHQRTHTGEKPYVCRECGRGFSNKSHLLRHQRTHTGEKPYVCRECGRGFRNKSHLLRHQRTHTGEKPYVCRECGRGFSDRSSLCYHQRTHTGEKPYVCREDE
Histone-lysine N-methyltransferase SUV39H1 (Homo sapiens), sequence (O43463 whole entry): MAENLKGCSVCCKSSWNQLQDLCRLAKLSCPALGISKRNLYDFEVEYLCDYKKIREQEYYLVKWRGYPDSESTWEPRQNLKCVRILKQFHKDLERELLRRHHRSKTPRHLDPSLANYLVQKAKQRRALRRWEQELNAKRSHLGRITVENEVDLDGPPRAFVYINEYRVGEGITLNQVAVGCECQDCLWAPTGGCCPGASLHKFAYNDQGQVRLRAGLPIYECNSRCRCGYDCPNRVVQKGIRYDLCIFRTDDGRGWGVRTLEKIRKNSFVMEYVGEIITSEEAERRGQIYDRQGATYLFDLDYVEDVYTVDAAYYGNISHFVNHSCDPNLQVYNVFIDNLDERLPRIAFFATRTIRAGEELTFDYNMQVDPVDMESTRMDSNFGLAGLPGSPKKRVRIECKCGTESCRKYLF
Protein arginine N-methyltransferase 1 (Rattus norvegicus), sequence (Q63009 whole entry, looked up, the tested form may be a part): as the sequence (Q63009 whole entry, the tested form may be a part) above
Histone acetyltransferase KAT2A (Homo sapiens), sequence (Q92830 2-837 limits assumed): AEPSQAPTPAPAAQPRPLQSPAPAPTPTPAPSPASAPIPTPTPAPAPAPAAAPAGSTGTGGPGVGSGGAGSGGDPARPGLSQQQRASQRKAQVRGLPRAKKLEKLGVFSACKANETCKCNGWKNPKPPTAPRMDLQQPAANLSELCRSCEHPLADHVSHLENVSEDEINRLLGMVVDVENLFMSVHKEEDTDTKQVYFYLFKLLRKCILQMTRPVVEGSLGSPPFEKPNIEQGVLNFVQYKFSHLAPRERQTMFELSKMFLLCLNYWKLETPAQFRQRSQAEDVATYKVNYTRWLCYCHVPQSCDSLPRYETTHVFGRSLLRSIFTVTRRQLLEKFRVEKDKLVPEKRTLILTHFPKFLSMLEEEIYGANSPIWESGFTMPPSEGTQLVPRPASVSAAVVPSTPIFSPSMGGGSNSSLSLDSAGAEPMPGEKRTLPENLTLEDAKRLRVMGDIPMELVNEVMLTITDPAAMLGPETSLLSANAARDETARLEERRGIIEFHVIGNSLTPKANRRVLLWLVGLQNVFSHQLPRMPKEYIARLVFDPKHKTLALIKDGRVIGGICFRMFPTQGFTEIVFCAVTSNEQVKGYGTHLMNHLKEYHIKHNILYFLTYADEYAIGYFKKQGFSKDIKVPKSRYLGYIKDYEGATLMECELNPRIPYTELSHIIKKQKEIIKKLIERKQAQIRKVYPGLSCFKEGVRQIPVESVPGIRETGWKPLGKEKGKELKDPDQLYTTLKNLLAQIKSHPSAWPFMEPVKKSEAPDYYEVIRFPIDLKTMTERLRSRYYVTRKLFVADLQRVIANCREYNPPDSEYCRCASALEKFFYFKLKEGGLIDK
DNA (cytosine-5)-methyltransferase 1 (Homo sapiens), sequence (P26358 whole entry): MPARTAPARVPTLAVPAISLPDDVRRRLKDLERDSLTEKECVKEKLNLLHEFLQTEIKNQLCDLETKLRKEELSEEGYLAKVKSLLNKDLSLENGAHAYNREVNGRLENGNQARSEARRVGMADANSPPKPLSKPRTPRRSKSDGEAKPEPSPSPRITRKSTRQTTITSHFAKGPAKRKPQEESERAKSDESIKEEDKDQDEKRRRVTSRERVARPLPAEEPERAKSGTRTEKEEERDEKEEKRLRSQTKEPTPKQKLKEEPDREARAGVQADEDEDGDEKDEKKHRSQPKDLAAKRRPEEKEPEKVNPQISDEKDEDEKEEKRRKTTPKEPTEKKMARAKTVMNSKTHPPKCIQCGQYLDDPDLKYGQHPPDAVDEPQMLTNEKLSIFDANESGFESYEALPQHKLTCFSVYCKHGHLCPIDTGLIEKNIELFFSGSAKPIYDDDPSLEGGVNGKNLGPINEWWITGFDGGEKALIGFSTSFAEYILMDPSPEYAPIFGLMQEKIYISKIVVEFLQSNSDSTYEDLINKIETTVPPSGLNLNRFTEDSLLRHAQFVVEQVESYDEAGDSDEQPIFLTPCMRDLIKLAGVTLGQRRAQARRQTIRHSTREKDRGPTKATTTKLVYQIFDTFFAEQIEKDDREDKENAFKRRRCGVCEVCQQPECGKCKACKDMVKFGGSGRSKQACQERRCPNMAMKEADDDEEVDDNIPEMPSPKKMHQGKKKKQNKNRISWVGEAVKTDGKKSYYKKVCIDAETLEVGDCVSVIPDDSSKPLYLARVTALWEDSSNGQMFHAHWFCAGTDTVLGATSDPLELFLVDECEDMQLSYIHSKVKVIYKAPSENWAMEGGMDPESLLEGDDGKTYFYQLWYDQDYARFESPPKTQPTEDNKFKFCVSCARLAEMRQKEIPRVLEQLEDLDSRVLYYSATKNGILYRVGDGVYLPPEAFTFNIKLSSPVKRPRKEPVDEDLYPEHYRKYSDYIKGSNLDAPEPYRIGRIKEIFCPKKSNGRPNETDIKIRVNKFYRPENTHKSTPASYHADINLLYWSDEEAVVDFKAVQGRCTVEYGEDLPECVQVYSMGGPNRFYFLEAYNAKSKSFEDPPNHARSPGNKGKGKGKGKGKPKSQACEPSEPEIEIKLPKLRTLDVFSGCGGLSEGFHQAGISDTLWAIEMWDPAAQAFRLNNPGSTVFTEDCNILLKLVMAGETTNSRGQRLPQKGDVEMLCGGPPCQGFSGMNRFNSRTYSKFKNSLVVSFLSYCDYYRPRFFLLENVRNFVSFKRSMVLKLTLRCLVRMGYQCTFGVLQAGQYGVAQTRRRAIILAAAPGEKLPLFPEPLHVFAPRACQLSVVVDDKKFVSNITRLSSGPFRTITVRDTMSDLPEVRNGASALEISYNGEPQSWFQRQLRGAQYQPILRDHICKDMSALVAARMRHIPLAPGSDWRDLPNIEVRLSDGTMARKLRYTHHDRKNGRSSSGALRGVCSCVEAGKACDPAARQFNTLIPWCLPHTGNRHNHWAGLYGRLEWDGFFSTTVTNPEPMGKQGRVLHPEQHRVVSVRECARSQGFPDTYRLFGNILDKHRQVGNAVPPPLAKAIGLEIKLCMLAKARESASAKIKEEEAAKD

For `CN(CCN)Cc1ccccc1Sc1ccccc1Cl`, the IC50 (as a rule, the concentration that gives 50% inhibition) in [1] is 5.3 nM; in [3] it was 1.1 nM; in series [4], 22 nM; in [5] it was 63 nM; in series [6], over 100 µM; in [7] it was 1.2 nM. Also, the inhibition result in series [2], in series [8], in [9], in series [10] and in series [11] was “Active” in each case. For the same compound, the Activity result is “Dose-dependent effect” in series [12]; “Dose-dependent effect” in series [13]; “Dose-dependent effect” in series [14]; “Non-Toxic” in [16]; “Non-Toxic” in series [17]; “Tde” in [18]. Moreover, in series [20], the Activity entry is “Dose-dependent effect”. Further, in series [15], the outcome was Active. For the same compound, the inhibition entry in [19] and in series [21] was “Dose-dependent effect” throughout.
